High-throughput results as filed in PubChem BioAssay.
Sampled rows, rich in hits. Any-hit rate of the full collection: about 6.3%.
PostGolgi yeast: phenotypic screen on post-Golgi transport, primary screen; inhibition, % at 10 µM; hit rate 0.9% among 98,000; post-Golgi transport phenotypic cell assay;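 note: yeast cells grown in 1536-well plates; yeast grown about 18 h at 30C before absorbance read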
tolC growth inh: growth inhibitors of E. coli tolC mutant, primary screen, strain BW25113 ΔtolC::kan, 384-well; OD615; growth inhibition, % at 10 µM (by protocol); hit rate 2.2% among 65,000;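 active = growth inhibition at or above a cutoff equal to the mean over every tested compound plus 3 SD, cut at about 60% in these data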;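 note: growth measured after 20 h incubation at 37 °C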
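Doses: one dose of 10 µM final / Material: E. coli BW25113 ΔtolC::kan, tolC deletion mutant strain / Buffer or medium: LB with kanamycin 50 µg/mL / Evaluation: percent growth inhibition / Detection: optical density read at 615 nm / Incubation: 37 °C, 20 h exposure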
Ecoli WT expand: growth inhibitors of wild-type E. coli, primary screen, strain BW25113, expanded library, OD600; OD600 absorbance; growth inhibition, % at 100 µM; hit rate 0.15% among 98,000;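 active = growth inhibition above about 50% at one test dose, limit read from the data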;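 note: growth measured after 20 h incubation at 37 °C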
PostGolgi ctrl: growth inhibition of yeast control strain, primary screen, counter-screen for post-Golgi transport modulator project; efflux-deficient yeast background strain, growth absorbance A615, 16 h; inhibition, % at 10 µM; hit rate 5% among 98,000
An asterisk follows results filed as active; · = no result shown. Cut-off read from the data, not from the text of the source, unless noted: active = inhibition above about 30%; inactive = the rest.

SMILES | PostGolgi yeast | tolC growth inh | Ecoli WT expand | PostGolgi ctrl
Cc1ccc(S(=O)(=O)Cc2ccc(C(=O)NCc3ccc4c(c3)OCO4)o2)cc1 | -6 | -5 | 4 | 34*
COc1ccccc1-n1nnnc1SCC(=O)NC1CCCC1 | -2 | 5 | -1 | 42*
CC1CCCN(c2ncnc3c2cnn3-c2ccc(Cl)cc2)C1 (stereo unspecified) | · | 96* | · | ·
Cc1cc(C)cc(-n2c(C)cc(/C=N/NC(=O)CSc3ncccn3)c2C)c1 | 41* | · | 8 | 18
O=C(CSCc1ccc(Cl)cc1)NCc1ccc2c(c1)OCO2 | 10 | · | 13 | 11
O=C(NCc1ccc2c(c1)OCO2)c1ccc(COc2cccc(Cl)c2)o1 | 6 | 79* | 22 | 60*
COC(/C=C/Nc1ccc(OC)cc1)=C(C#N)C#N | 0 | · | 1 | 31*
Nc1nc(Nc2ccc(Cl)cc2)nc2ccccc12 | 1 | · | 93* | 11
CC1=C2C(CCS2(=O)=O)CC2(C1)C(=O)OC(C)(C)OC2=O (stereo unspecified) | -7 | -16 | 1 | -1
Cc1cc(C(F)F)n2ncc(C(=O)NCCc3ccc(Cl)cc3)c2n1 | 3 | · | 7 | 49*
COc1ccc(-c2cc3nc4n(c(=O)c3s2)CCOC4)cc1 | · | 1 | · | ·
COc1ccc2nc(N3CCC(O)CC3)c(C#N)cc2c1 | -2 | 11 | 3 | 11
O=C(NC1(C(F)(F)F)C(=O)Nc2c1c(=O)[nH]c(=O)n2Cc1ccco1)C1CC1 (stereo unspecified) | 4 | -17 | -2 | 2
Cc1nn(-c2ccccc2)c(C)c1C(=O)Nc1nnc(-c2ccco2)o1 | 2 | 65* | 3 | -4
C=CCNC(=O)c1onc(CSc2ccc(F)cc2)c1C(=O)O | 0 | · | -11 | -2
CCCCCCC1NC(C(=O)O)CS1 (stereo unspecified) | 16 | · | 1 | 10
Cn1cnnc1SCc1ccc(-c2ccc(Br)cc2)o1 | 0 | 18 | 4 | 10
O=C(NCc1ccco1)c1ccccc1NS(=O)(=O)c1ccc(Cl)s1 | -6 | · | 6 | 16
COc1ccc(NS(=O)(=O)c2c(C)cc(C)cc2C)cc1 | -3 | · | -8 | 21
O=C(Nc1nnc(-c2ccc(Cl)cc2)o1)Nc1ccccc1Cl | 3 | · | -2 | 10
COc1cc(CNCC(O)c2ccccc2)ccc1OCc1ccc(Cl)nc1 (stereo unspecified) | 0 | · | 6 | 4
COc1cc2c(cc1OC)C(c1ccc(-c3cc(Cl)ccc3Cl)o1)=NCC2 | 26 | · | -2 | 52*
CCOC(=O)c1ccccc1NC(=O)CSc1nnc(COc2ccccc2C)n1C | 2 | 49 | -4 | 38*
O=C(Nc1cccc2cccnc12)c1cccc2ccccc12 | -4 | · | -9 | 37*
N#Cc1nc(-c2cccs2)oc1NCC1CCCO1 (stereo unspecified) | 6 | -1 | 11 | 39*
SMILES | PostGolgi yeast | tolC growth inh | Ecoli WT expand | PostGolgi ctrl
O=S(=O)(NCc1csc(-c2cccnc2)n1)c1ccc(Cl)s1 | 4 | · | 6 | 13
FC(F)(F)c1cnc2c(c1)Nc1ccccc1S2 | 33* | 7 | -2 | 22
COc1ccccc1C1CN=NC12CCCc1ccccc1C2=O (stereo unspecified) | -14 | · | 3 | 35*
O=C(Cc1ccccc1[N+](=O)[O-])NCc1ccccc1Cl | 2 | · | 1 | 23
Cc1ccc(-n2nc(C)c3c2OC(N)=C(C#N)C3c2ccncc2)cc1 (stereo unspecified) | 17 | 4 | -13 | -1
Nc1nc(N)nc(-c2ccc(Oc3ccccc3)cc2)n1 | 11 | · | -9 | 22
Cc1nnc(NC(=O)C2CCCN(S(=O)(=O)c3ccccc3C(F)(F)F)C2)s1 (stereo unspecified) | 1 | 3 | 6 | 42*
CC1(C)Cc2cccc(OCC(=O)Nc3cc(C(F)(F)F)ccc3N3CCOCC3)c2O1 | 11 | · | -3 | 8
COc1cccc(-c2nc(N3CCN(c4ccccc4)CC3)c3ccccc3n2)c1O | 3 | · | -28 | 11
CCOC(=O)C1=C(O)/C(=C\c2ccc(CNC(=O)C(=O)Nc3ccccc3)o2)N=C1C | 2 | · | 0 | 2
CC(C)(C)c1ccc(-c2n[nH]c(=S)n2C2CCCC2)cc1 | -6 | · | -10 | 59*
O=C(CSc1nnc(-c2cc3ccccc3cc2O)n1Cc1ccco1)c1ccc(F)cc1 | -3 | 48 | -18 | 80*
COCCn1c(C)cc(C(=O)COC(=O)c2c(C)nn(Cc3ccccc3)c2C)c1C | -2 | 44 | -16 | 0
COc1c(OC(C)=O)ccc(/C=C/c2ccc3ccccc3n2)c1[N+](=O)[O-] | -2 | · | -16 | 73*
N#Cc1c(NC(NC(=O)c2ccco2)C(=O)c2ccccc2)sc2c1CCCC2 (stereo unspecified) | 41* | 65* | -3 | 81*
O=C(CN1CCC(O)(c2ccc3c(c2)OCO3)CC1)OC1CCCCC1 | -5 | -4 | 2 | 41*
Clc1ccc2nc(-c3ccc(Br)s3)cn2c1 | -4 | · | -17 | 31*
O=S(=O)(Cc1ccccc1)c1cnc2ccccc2n1 | 9 | · | -7 | 17
COC(=O)c1c(C)[nH]c(C(=O)CSc2ccc(Cl)cc2)c1C | 0 | · | -10 | -9
CC(=O)C(N=Nc1ccccc1)(Sc1nnc(-c2ccccc2)n1-c1ccccc1)C(C)=O | -8 | · | -20 | 47*
Cc1cc(O)c(/C=N/Nc2ccc(Cl)cc2)c(=O)o1 | 66* | · | 95* | 8
CCCN1CCC2(CC1)C(C#N)=C(N)Oc1c2sc2nc(C)cc(C)c12 | -3 | · | -4 | -6
O=C(Nc1nnc(-c2ccccc2Cl)o1)c1ccc(S(=O)(=O)N2CCCCCC2)cc1 | 8 | 100* | -3 | 8
Nc1nonc1C(=O)NCCNS(=O)(=O)c1ccc(Br)cc1 | -15 | · | 1 | 4
c1ccc(-c2ccc(OCCCn3cncn3)cc2)cc1 | 97* | 3 | 3 | 89*
Nc1c(C(=O)NC2CCCCC2)nsc1C(=O)OCC(=O)NC1CCCCC1 | -8 | 15 | -11 | 31*
c1ccc(Cc2nnc(N3CCOCC3)c3ccccc23)cc1 | 1 | · | 7 | 45*
C=CCSc1nc2ccccc2n1C(=O)/C=C/c1cc(OC)c(OC)c(OC)c1 | 3 | · | -9 | 38*
CCCn1nnc(NC(=O)COc2ccc(C3CCCCC3)cc2)n1 | 3 | 100* | 2 | 9
O=C(CSc1nc(Cc2ccccc2)nc2ccccc12)Nc1nc2c(s1)CCCC2 | 13 | · | -20 | 40*
